Experiments:
[1] = Binding affinity towards norepinephrine transporter determined using [3H]nisoxetine as radioligand
Summary of the method: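 Competition binding at the norepinephrine transporter against [³H]nisoxetine, present at 1.0 nM final concentration.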

[2] = Binding affinity of compound towards dopamine transporter determined using [3H]WIN-35 428 as radioligand
Summary of the method: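 Competition binding at the dopamine transporter; displacement of [³H]WIN 35,428 at 0.5 nM final concentration.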

[3] = Binding affinity towards serotonin transporter determined using [3H]paroxetine as radioligand
Summary of the method: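 Serotonin transporter affinity from competition binding versus [³H]paroxetine at a final concentration of 0.2 nM.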

| SMILES | Ki [1] [nM] | IC50 [2] [nM] | Ki [3] [nM] |
| --- | --- | --- | --- |
| COC(=O)C1C(c2ccc(Cl)c(I)c2)CC2CCC1N2C (stereo unspecified) | 15.1 | 0.41 | 1.39 |
| COC(=O)C1C(c2ccc(Br)c(Br)c2)CC2CCC1N2C (stereo unspecified) | 2.8 | 0.27 | 0.71 |
| COC(=O)C1C(c2ccc(I)c(I)c2)CC2CCC1N2C (stereo unspecified) | 40.4 | 0.98 | 2 |
| COC(=O)[C@@H]1C2CC[C@H](C[C@@H]1c1ccccc1)N2C | 920 | 23 | 1060 |
| COC(=O)C1C2CC[C@H](C[C@@H]1c1ccc(I)c(Cl)c1)N2C (stereo partly specified) | 1.26 | 0.26 | 1.04 |
| COC(=O)C1C(c2ccc(Br)c(I)c2)CC2CCC1N2C (stereo unspecified) | 10.4 | 0.21 | 1.14 |
| COC(=O)C1C2CC[C@H](C[C@@H]1c1ccc(Cl)c(C)c1)N2C (stereo partly specified) | 36.2 | 0.82 | 10.5 |
| COC(=O)C1C(c2ccc(Cl)c(Br)c2)CC2CCC1N2C (stereo unspecified) | 7.24 | 0.42 | 0.78 |
| COC(=O)C1C(c2ccc(Br)c(Cl)c2)CC2CCC1N2C (stereo unspecified) | 1.31 | 0.12 | 0.94 |
| COC(=O)C1C2CC[C@H](C[C@@H]1c1ccc(I)c(Br)c1)N2C (stereo partly specified) | 1.96 | 0.2 | 0.58 |
| COC(=O)C1C(c2ccc(C)c(C)c2)CC2CCC1N2C (stereo unspecified) | 107 | 0.43 | 9.88 |
| COC(=O)C1C(c2ccc(Cl)c(Cl)c2)CC2CCC1N2C (stereo unspecified) | 18 | 0.79 | 3.13 |

— ChEMBL document CHEMBL1143590, “Synthesis and monoamine transporter binding properties of 3beta-(3',4'-disubstituted phenyl)tropane-2beta-carboxylic acid methyl esters” (J Med Chem, 2005)
